Measurements reported in ChEMBL document CHEMBL1667755, “2-hydroxyisoquinoline-1,3(2H,4H)-diones as inhibitors of HIV-1 integrase and reverse transcriptase RNase H domain: influence of the alkylation of position 4” (Eur J Med Chem, 2011).

Experiments:
[1] = system: Human immunodeficiency virus 1; experiment: Antiviral activity against HIV1 3B infected in human MT4 cells assessed as inhibition of virus-induced cytopathic effect by MTT assay; format: functional, organism-based; settings: Human immunodeficiency virus 1, 3B
Summary of the method: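 MT-4 cells infected with 100-300 CCID50 of HIV-1 IIIB (dose titrated in MT-4 cells) in the presence of 5-fold serial drug dilutions. Protection from virus-induced cytopathic effect read by MTT reduction to formazan, measured spectrophotometrically.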

[2] = Cytotoxicity against human MT4 cells by MTT assay; format: cell-based
[3] = target: Human immunodeficiency virus type 1 integrase (Human immunodeficiency virus 1, UniProt Q7ZJM1); experiment: Inhibition of HIV-1 integrase after 1 hr by immunosorbent assay
Sequence of Human immunodeficiency virus type 1 integrase (Q7ZJM1 whole entry): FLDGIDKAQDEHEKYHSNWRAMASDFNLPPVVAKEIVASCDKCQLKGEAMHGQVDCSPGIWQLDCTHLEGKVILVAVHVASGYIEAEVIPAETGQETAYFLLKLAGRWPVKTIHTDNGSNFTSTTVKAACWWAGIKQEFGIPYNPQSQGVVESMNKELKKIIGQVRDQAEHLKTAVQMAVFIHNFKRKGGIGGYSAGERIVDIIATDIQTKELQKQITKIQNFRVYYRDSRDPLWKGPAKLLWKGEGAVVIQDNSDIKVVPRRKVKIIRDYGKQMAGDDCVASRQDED
Summary of the method: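 Overall integration ELISA. Substrate is annealed oligos (7 nM), one 3'-biotin-labelled and one 5'-digoxigenin-labelled, with integrase at […] as written. Reaction 1 h at 37 °C, then immunodetection on avidin-coated plates. IC50 is the mean ± SD of at least three independent experiments.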

[4] = target: Human immunodeficiency virus type 1 reverse transcriptase (Human immunodeficiency virus 1, UniProt Q72547); experiment: Inhibition of recombinant HIV-1 reverse transcriptase RNase H domain after 10 mins
Summary of the method: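 Recombinant HIV-1 RT (4.5 pmol) preincubated with compound 10 min at 37 °C. Then added: 3H-RNA/DNA duplex (E. coli RNA polymerase transcript of calf thymus ssDNA, 20,000 cpm) in 50 mM Tris-HCl pH 8.0, 10 mM DTT, 6 mM MgCl2, 80 mM KCl; 10 min at 37 °C. Stopped with cold 10% TCA/0.1 M pyrophosphate; filter-bound radioactivity counted.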

[5] = system: Human immunodeficiency virus 1; experiment: Selectivity ratio of IC50 for recombinant HIV-1 reverse transcriptase RNase H domain to IC50 for HIV-1 integrase

Row | Compound | EC50 [1] [µM] | CC50 [2] [µM] | IC50 [3] [µM] | IC50 [4] | IC50 ([4]; read-out: IC50) [µM] | Ratio IC50 [5]
1 | O=C1c2ccccc2C(CCc2ccccc2)C(=O)N1O (centres undefined) | > 30 | 30 | 27.8 | Not Active |  | 
2 | O=C1c2ccccc2C(Cc2ccccc2)C(=O)N1O (centres undefined) | > 95 | 95 | 37.7 | Not Active |  | 
3 | O=c1c2ccccc2c(Cc2ccccc2)c(O)n1O | > 88 | 88 | 39.9 |  | 14.9 | 
4 | CCCC1C(=O)N(O)C(=O)c2ccccc21 (centres undefined) | > 25.4 | 25.4 | 21.1 |  | 46.8 | 
5 | O=C1c2ccccc2C(Cc2ccc(C(F)(F)F)cc2)C(=O)N1O (centres undefined) | > 6 | 6 | 23.2 |  | 42.7 | 
6 | CCCCCC1C(=O)N(O)C(=O)c2ccccc21 (centres undefined) | > 98.3 | 98.3 | 1.35 |  | 33.6 | 
7 | CC(C)C1C(=O)N(O)C(=O)c2ccccc21 (centres undefined) | > 122 | 122 | 35.5 |  | 18.5 | 
8 | CCCCC1C(=O)N(O)C(=O)c2ccccc21 (centres undefined) | > 25.4 | 25.4 | 40.2 |  | 13.2 | 
9 | CCCCCCC1C(=O)N(O)C(=O)c2ccccc21 (centres undefined) | > 4.4 | 4.4 | 11.4 |  | 38 | 
10 | CCC1C(=O)N(O)C(=O)c2ccccc21 (centres undefined) | > 250 | 250 | 15.7 |  | 70 | 
11 | O=C1c2ccccc2C(CCCc2ccccc2)C(=O)N1O (centres undefined) | > 5.2 | 5.2 | 2.6 |  | 66.8 | 
12 | Cc1ccc(CC2C(=O)N(O)C(=O)c3ccccc32)cc1 (centres undefined) | > 5.5 | 5.5 | 3.4 |  | 80 | 
13 | CC1C(=O)N(O)C(=O)c2ccccc21 (centres undefined) | > 250 | 250 | 3.3 |  | 38.8 | 
14 | CCCCCCc1c(O)n(O)c(=O)c2ccccc12 | > 128 | 128 | 45.4 |  | 7.8 | 
15 | CCCCCCCc1c(O)n(O)c(=O)c2ccccc12 |  |  | 113 |  | 45 | 0.4
